Columns and labels:
L1210 = assay: Cytostatic activity against mouse L1210 cells assessed as inhibition of cell proliferation after 48 hrs by coulter counting analysis; assay type: functional, cell-based; conditions: Mus musculus, L1210, 48 h
Method in brief: (§1)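 Anti-proliferative screen in murine leukemia L1210, human T-lymphocyte CEM and human cervix carcinoma HeLa cultures. The value reported is the IC50, the concentration that inhibits cell proliferation by 50%.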

CCRF-CEM = assay: Cytostatic activity against human CEM cells assessed as inhibition of cell proliferation after 72 hrs by coulter counting analysis; assay type: functional, cell-based; conditions: Homo sapiens, CCRF-CEM, 72 h; method in brief: as §1
HeLa = assay: Cytostatic activity against human HeLa cells assessed as inhibition of cell proliferation after 72 hrs by coulter counting analysis; assay type: functional, cell-based; conditions: Homo sapiens, HeLa, 72 h; method in brief: as §1
Huh-7 = assay: Cytostatic activity against human HuH7 cells assessed as inhibition of cell proliferation after 96 hrs by coulter counting analysis; assay type: functional, cell-based; conditions: Huh-7, 96 h
Method in brief: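 Anti-proliferative testing extended to human kidney Caki-1 and human liver Huh-7 tumour cells. The value reported is the IC50, the concentration that inhibits tumour cell growth by 50%.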

K562 = assay: Anticancer activity against human K562 cells; assay type: functional
Method in brief: (§2)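 Values come from the NCI 60-cell-line human tumour panel, run on a single analog. Cytostatic and cytotoxic responses were read for each cell line across graded molar concentrations of that compound.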

RPMI-8226 = assay: Anticancer activity against human RPMI8226 cells; assay type: functional; method in brief: as §2
SR = assay: Anticancer activity against human SR cells; assay type: functional; method in brief: as §2
A549 = assay: Anticancer activity against human A549/ATCC cells; assay type: functional; method in brief: as §2
HOP-62 = assay: Anticancer activity against human HOP62 cells; assay type: functional; method in brief: as §2
NCI-H23 = assay: Anticancer activity against human NCI-H23 cells; assay type: functional; method in brief: as §2
NCI-H322M = assay: Anticancer activity against human NCI-H322M cells; assay type: functional; method in brief: as §2
NCI-H460 = assay: Anticancer activity against human NCI-H460 cells; assay type: functional; method in brief: as §2
NCI-H522 = assay: Anticancer activity against human NCI-H522 cells; assay type: functional; method in brief: as §2
COLO 205 = assay: Anticancer activity against human COLO205 cells; assay type: functional; method in brief: as §2
[1] = Anticancer activity against human HCC2998 cells; assay type: functional; method in brief: as §2
HT-29 = assay: Anticancer activity against human HT-29 cells; assay type: functional; method in brief: as §2
KM12 = assay: Anticancer activity against human KM12 cells; assay type: functional; method in brief: as §2
SW-620 = assay: Anticancer activity against human SW620 cells; assay type: functional; method in brief: as §2
SF-268 = assay: Anticancer activity against human SF268 cells; assay type: functional; method in brief: as §2
SNB-19 = assay: Anticancer activity against human SNB19 cells; assay type: functional; method in brief: as §2
U-251 = assay: Anticancer activity against human U251 cells; assay type: functional; method in brief: as §2
Malme-3M = assay: Anticancer activity against human MALME-3M cells; assay type: functional; method in brief: as §2
M14 = assay: Anticancer activity against human M14 cells; assay type: functional; method in brief: as §2
MDA-MB-435 = assay: Anticancer activity against human MDA-MB-435 cells; assay type: functional; method in brief: as §2
[2] = Anticancer activity against human UACC257 cells; assay type: functional
Method in brief: (§3)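 Assayed in the NCI Cancer-60 human tumour cell line panel, with activity read across several log-step concentrations.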

[3] = Anticancer activity against human OVCAR3 cells; assay type: functional; method in brief: as §2
[4] = Anticancer activity against human OVCAR4 cells; assay type: functional; method in brief: as §2
[5] = Anticancer activity against human OVCAR8 cells; assay type: functional; method in brief: as §2
SK-OV-3 = assay: Anticancer activity against human SKOV3 cells; assay type: functional; method in brief: as §2
786-0 = assay: Anticancer activity against human 786-0 cells; assay type: functional; method in brief: as §2
A498 = assay: Anticancer activity against human A498 cells; assay type: functional; method in brief: as §2
[6] = Anticancer activity against human RXF393 cells; assay type: functional; method in brief: as §2
SN12C = assay: Anticancer activity against human SN12C cells; assay type: functional; method in brief: as §2
TK-10 = assay: Anticancer activity against human TK10 cells; assay type: functional; method in brief: as §2
[7] = Anticancer activity against human UO31 cells; assay type: functional; method in brief: as §3
MDA-MB-231 = assay: Anticancer activity against human MDA-MB-231/ATCC cells; assay type: functional; method in brief: as §2
[8] = Anticancer activity against human Hs 578T cells; assay type: functional; method in brief: as §2
[9] = Anticancer activity against human BT549 cells; assay type: functional; method in brief: as §2
T47D = assay: Anticancer activity against human T47D cells; assay type: functional; method in brief: as §2
MDA-MB-468 = assay: Anticancer activity against human MDA-MB-468 cells; assay type: functional; method in brief: as §2
[10] = read-out: pLC50 (the source's name) (converted)

Compound `CC(C)(C)OC(=O)N[C@@H](Cc1ccccc1)C(=O)N(Cc1ccccc1)C1(C(=O)NCc2ccccc2)CCN(Cc2ccccc2)CC1` has an IC50 (L1210) of 3.5 µM, an IC50 (CCRF-CEM) of 4.4 µM and an IC50 (HeLa) of 4.2 µM. The IC50 (Huh-7) was 6.4 µM, the GI50 (K562) was 3.39 µM and the CC50 (K562; [10]) was > 100 µM. For the same compound, the TGI (K562; read-out: pTGI) was > 100 µM, the GI50 (RPMI-8226) was 2.19 µM and the CC50 (RPMI-8226; [10]) was > 100 µM. For the same compound, the TGI (RPMI-8226; read-out: pTGI (converted)) was 6.92 µM, the GI50 (SR) was 2.34 µM and the CC50 (SR; [10]) was > 100 µM. For the same compound, the TGI (SR; read-out: pTGI (converted)) was 7.59 µM, the GI50 (A549) was 3.89 µM and the CC50 (A549; [10]) was > 100 µM. The TGI (A549; read-out: pTGI) was > 100 µM, the GI50 (HOP-62) was 3.89 µM and the CC50 (HOP-62; [10]) was > 100 µM. For the same compound, the TGI (HOP-62; read-out: pTGI) was > 100 µM, the GI50 (NCI-H23) was 5.62 µM and the CC50 (NCI-H23; [10]) was > 100 µM. For the same compound, the TGI (NCI-H23; read-out: pTGI) was > 100 µM, the GI50 (NCI-H322M) was 9.33 µM and the CC50 (NCI-H322M; [10]) was > 100 µM. The TGI (NCI-H322M; read-out: pTGI) was > 100 µM, the GI50 (NCI-H460) was 3.02 µM and the CC50 (NCI-H460; [10]) was > 100 µM. The TGI (NCI-H460; read-out: pTGI (converted)) was 87.1 µM, the GI50 (NCI-H522) was 3.98 µM and the CC50 (NCI-H522; [10]) was > 100 µM. For the same compound, the TGI (NCI-H522; read-out: pTGI) was > 100 µM, the GI50 (COLO 205) was 1.66 µM and the CC50 (COLO 205; [10]) was 6.61 µM. The TGI (COLO 205; read-out: pTGI (converted)) was 3.31 µM, the GI50 ([1]; HCC 2998) was 4.57 µM and the CC50 ([1]; HCC 2998, read-out: pLC50 (the source's name) (converted)) was > 100 µM. For the same compound, the TGI ([1]; HCC 2998, read-out: pTGI) was > 100 µM, the GI50 (HT-29) was 2.14 µM and the CC50 (HT-29; [10]) was 57.5 µM. The TGI (HT-29; read-out: pTGI (converted)) was 6.76 µM, the GI50 (KM12) was 4.17 µM and the CC50 (KM12; [10]) was > 100 µM. The TGI (KM12; read-out: pTGI) was > 100 µM, the GI50 (SW-620) was 3.47 µM and the CC50 (SW-620; [10]) was > 100 µM. The TGI (SW-620; read-out: pTGI) was > 100 µM, the GI50 (SF-268) was 4.9 µM and the CC50 (SF-268; [10]) was > 100 µM. For the same compound, the TGI (SF-268; read-out: pTGI) was > 100 µM, the GI50 (SNB-19) was 5.25 µM and the CC50 (SNB-19; [10]) was > 100 µM. For the same compound, the TGI (SNB-19; read-out: pTGI) was > 100 µM, the GI50 (U-251) was 3.16 µM and the CC50 (U-251; [10]) was > 100 µM. The TGI (U-251; read-out: pTGI) was > 100 µM, the GI50 (Malme-3M) was 3.02 µM and the CC50 (Malme-3M; [10]) was > 100 µM. For the same compound, the TGI (Malme-3M; read-out: pTGI (converted)) was 10 µM, the GI50 (M14) was 2.63 µM and the CC50 (M14; [10]) was > 100 µM. The TGI (M14; read-out: pTGI (converted)) was 44.7 µM, the GI50 (MDA-MB-435) was 3.02 µM and the CC50 (MDA-MB-435; [10]) was > 100 µM. The TGI (MDA-MB-435; read-out: pTGI) was > 100 µM, the GI50 ([2]; UACC-257) was 2.57 µM and the CC50 ([2]; UACC-257, read-out: pLC50 (the source's name) (converted)) was > 100 µM. The TGI ([2]; UACC-257, read-out: pTGI) was > 100 µM, the GI50 ([3]; OVCAR-3) was 3.98 µM and the CC50 ([3]; OVCAR-3, read-out: pLC50 (the source's name) (converted)) was > 100 µM. The TGI ([3]; OVCAR-3, read-out: pTGI) was > 100 µM, the GI50 ([4]; OVCAR-4) was 3.24 µM and the CC50 ([4]; OVCAR-4, read-out: pLC50 (the source's name) (converted)) was > 100 µM. The TGI ([4]; OVCAR-4, read-out: pTGI) was > 100 µM, the GI50 ([5]; OVCAR-8) was 3.47 µM and the CC50 ([5]; OVCAR-8, read-out: pLC50 (the source's name) (converted)) was > 100 µM. For the same compound, the TGI ([5]; OVCAR-8, read-out: pTGI) was > 100 µM, the GI50 (SK-OV-3) was 3.02 µM and the CC50 (SK-OV-3; [10]) was > 100 µM. The TGI (SK-OV-3; read-out: pTGI) was > 100 µM, the GI50 (786-0) was 3.02 µM and the CC50 (786-0; [10]) was > 100 µM. For the same compound, the TGI (786-0; read-out: pTGI) was 43.7 µM, the GI50 (A498) was 1.45 µM and the CC50 (A498; [10]) was > 100 µM. The TGI (A498; read-out: pTGI (converted)) was 6.31 µM, the GI50 ([6]; RXF 393) was 3.09 µM and the CC50 ([6]; RXF 393, read-out: pLC50 (the source's name) (converted)) was > 100 µM. For the same compound, the TGI ([6]; RXF 393, read-out: pTGI) was > 100 µM, the GI50 (SN12C) was 3.47 µM and the CC50 (SN12C; [10]) was > 100 µM. The TGI (SN12C; read-out: pTGI) was > 100 µM, the GI50 (TK-10) was 3.16 µM and the CC50 (TK-10; [10]) was > 100 µM. For the same compound, the TGI (TK-10; read-out: pTGI (converted)) was 70.8 µM, the GI50 ([7]; UO-31) was 2.14 µM and the CC50 ([7]; UO-31, read-out: pLC50 (the source's name) (converted)) was > 100 µM. For the same compound, the TGI ([7]; UO-31, read-out: pTGI) was > 100 µM, the GI50 (MDA-MB-231) was 3.02 µM and the CC50 (MDA-MB-231; [10]) was > 100 µM. For the same compound, the TGI (MDA-MB-231; read-out: pTGI (converted)) was 79.4 µM, the GI50 [8] was 4.27 µM and the CC50 [8, 10] was > 100 µM. The TGI ([8]; read-out: pTGI) was > 100 µM, the GI50 ([9]; BT-549) was 2.09 µM and the CC50 ([9]; BT-549, read-out: pLC50 (the source's name) (converted)) was > 100 µM. The TGI ([9]; BT-549, read-out: pTGI (converted)) was 7.94 µM, the GI50 (T47D) was 2.88 µM and the CC50 (T47D; [10]) was > 100 µM. For the same compound, the TGI (T47D; read-out: pTGI) was > 100 µM, the GI50 (MDA-MB-468) was 1.62 µM and the CC50 (MDA-MB-468; [10]) was > 100 µM. It also gave a TGI (MDA-MB-468; read-out: pTGI (converted)) of 5.89 µM.

Source: ChEMBL document CHEMBL3286189, “Discovery and SAR studies of a novel class of cytotoxic 1,4-disubstituted piperidines via Ugi reaction” (Eur J Med Chem, 2014)
